Test [1] can be described thus: inhibitors of TNFa-induced NFkB p65 translocation, primary screen, imaging, HUVEC, MLSMR starter and 10KST1 sets (AID 438;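 active = inhibition above 20% together with a positive visual image hit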;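 also: compound added about 3h40 before a 20 min TNFalpha stimulation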;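 as to inhibition: signal is the nuclear over cytoplasmic p65 intensity ratio per well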). As to conditions: HUVEC TNFa-induced p65 nuclear translocation; cell count: measured here: nuclei count (cytotoxicity indicator), at 2.08 µM; inhibition: at 2 µM, stronger effect = higher value, 0% TNFa-plus-vehicle, 100% no-TNFa wells.
The nature of test [2]: reduction of polyQ htt aggregates in cells – imaging, exon1htt(103Q)mCFP cells, high-content imaging, primary screen (AID 483;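 active = visual image review flags a hit and inhibition of aggregation exceeds 20%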;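 also: compound exposure lasted 3 days before fixation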;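 as to nuclei count: percent of the per-plate median nuclei count of sample wells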). As to conditions: exon1htt(103Q)mCFP cell line, aggregate imaging, at 2 µM; inhibition of aggregation: stronger effect = higher value; nuclei count: measured here: cell count, toxicity.
A short description of test [3]: endothelial E-selectin expression blockers – imaging, HUVEC, immunofluorescence, MLSMR starter and 10KST1 sets, primary screen (AID 487;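 active = visually confirmed hit in the image check and inhibition above 20%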;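 as to inhibition: signal is fraction of cell area covered by stained E-selectin grains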;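 as to nuclei count: 100% = median nuclei count of all wells on the same plate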). The conditions noted are these: HUVEC TNFalpha-induced E-selectin immunofluorescence imaging, at 2 µM; inhibition: stronger effect = higher value; nuclei count: measured here: cell number, toxicity.
For test [4], the target named is Voltage-gated potassium channel subunit beta-2 (Rattus norvegicus) (UniProt P62483). The test is described as follows: inhibitors of rat Kvbeta2 reductase activity – biochemical, NADPH fluorescence, primary screen (AID 622;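 active = fluorescence slope higher than the sample average by over 3 SD, cut at about -0.22 in these data, passing the limit was not always enough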;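 also: slope of raw intensity against log time taken from 70 to 1610 s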). As to conditions: recombinant KvBeta, 4-cyanobenzaldehyde reduction, at 10 µM, stronger effect = higher value.
Voltage-gated potassium channel subunit beta-2 (Rattus norvegicus), sequence (P62483 whole entry, looked up): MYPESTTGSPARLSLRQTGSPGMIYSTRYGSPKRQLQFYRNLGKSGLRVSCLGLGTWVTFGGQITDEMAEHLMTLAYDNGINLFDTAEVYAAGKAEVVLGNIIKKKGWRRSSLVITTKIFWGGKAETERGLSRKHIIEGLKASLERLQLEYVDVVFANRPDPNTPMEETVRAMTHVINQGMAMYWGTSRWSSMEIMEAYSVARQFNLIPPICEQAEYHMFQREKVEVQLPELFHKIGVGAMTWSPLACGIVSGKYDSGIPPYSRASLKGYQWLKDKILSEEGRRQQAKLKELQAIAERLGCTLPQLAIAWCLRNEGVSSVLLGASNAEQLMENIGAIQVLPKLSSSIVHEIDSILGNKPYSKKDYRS
The target is the same in test [5]. The test can be described thus: enhancers of rat Kvbeta2 NADPH turnover – biochemical, NADPH fluorescence, primary screen (AID 623;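 active = NADPH fluorescence slope more negative than the mean of all samples by about 3 SD, 99.7% confidence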;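 also: fluorescence intensity change per second fitted from 20 to 320 s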). The conditions noted are these: Recombinant KvBeta, NADPH fluorescence decrease slope, 10 min; at 10 µM; stronger effect = lower value.
For test [6], the target named is Muscarinic acetylcholine receptor M4 (Homo sapiens) (UniProt P08173). The test is described as follows: M4-linked GIRK flux change, two-sided – cell-based, HEK293 M4/GIRK, thallium flux, BTC-AM, M4 allosteric agonist project, primary screen (AID 625;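 active = fluorescence slope after compound addition differing from the mean of all tested samples at 99.7% confidence, mostly higher but some lower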;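 also: thallium influx through GIRK channels coupled to M4 in HEK293 cells with BTC-AM dye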). The conditions noted are these: at 10 µM, actives lie on both sides. In outline:
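Material – HEK293 cells with M4 receptor and GIRK channels · Buffer or medium – pH 7.3 thallium assay buffer · Doses – one dose, 10 µM final · Timing – cells overnight at 37 °C, BTC-AM loading 1 h, reads 2 min total · Measured by – kinetic fluorescence with BTC-AM dye · Controls – carbachol and DMSO controls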

The nature of test [7]: blockers of RIG-like receptor reporter activation – cell-based, Sendai virus stimulus, luciferase, 10K MLSCN set, TLR/RLR signaling modifier project, primary screen (AID 602276;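 active = inhibition at or above 50% at 10 µM; inactive = inhibition below 50%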;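 also: firefly luciferase from ISG56 promoter only with Renilla not read in this screen; 0% = Sendai virus plus DMSO and 100% = medium plus DMSO without virus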). The conditions noted are these: HEK293 RL24 IRF3 luciferase reporter, at 10 µM, stronger effect = higher value.
The nature of test [8]: TLR3 IRF3 reporter activation blockers – cell-based, poly I:C stimulus, luciferase, 10K MLSCN set, primary screen (AID 602277). The conditions noted are these: HEK293-TLR3 RL24 IRF3 luciferase reporter, at 10 µM, stronger effect = higher value.

Calls of active or inactive are those of the source.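 The calls were made as follows, unless noted: active = inhibition of the reporter signal at or above 50%; inactive = inhibition below 50%.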

Muscarinic acetylcholine receptor M4 (Homo sapiens), sequence (P08173 whole entry, looked up): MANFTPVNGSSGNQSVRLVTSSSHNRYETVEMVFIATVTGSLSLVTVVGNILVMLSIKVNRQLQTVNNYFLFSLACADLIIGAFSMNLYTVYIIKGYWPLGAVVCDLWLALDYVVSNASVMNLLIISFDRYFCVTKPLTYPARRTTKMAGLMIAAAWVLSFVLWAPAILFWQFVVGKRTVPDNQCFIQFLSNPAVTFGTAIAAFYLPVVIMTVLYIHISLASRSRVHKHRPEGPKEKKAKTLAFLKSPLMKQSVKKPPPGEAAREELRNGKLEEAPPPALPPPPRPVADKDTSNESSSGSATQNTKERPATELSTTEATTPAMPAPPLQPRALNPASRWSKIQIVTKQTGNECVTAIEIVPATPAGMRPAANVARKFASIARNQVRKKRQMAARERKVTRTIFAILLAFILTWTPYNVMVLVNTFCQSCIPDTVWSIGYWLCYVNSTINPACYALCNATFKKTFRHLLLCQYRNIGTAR

As usually defined, the inhibition is the drop in the measured response relative to a control, in per cent. With `CCOc1ccc(N(C)S(=O)(=O)c2ccc3[nH]cc(C(=O)NCC4CCCO4)c(=O)c3c2)cc1` (centres undefined), the cell count in test [1] was determined as 313. Besides, the inhibition in test [1] is 3.3% (inactive); in test [3], 4% (inactive); in test [7], 1.36% (inactive); in test [8], 23% (inactive). Further, the inhibition of aggregation in test [2] was -9.8% (inactive). Further, the nuclei count in test [2] is 67.5%; in test [3] it was 96.5%. For the same molecule, the figures for the fluorescence slope in test [4] and in test [6] were -0.567 (inactive) and 0.00944 (inactive), respectively. In addition, in test [5], the NADPH fluorescence slope was -4.5e-05 (inactive).
In the case of `O=C1CN(c2ccccc2F)C(=O)CN1c1ccccc1F`, the cell count in test [1] came out at 330. Further, the inhibition in test [1] is -2.3% (inactive); in test [3], -61.6% (inactive); in test [7] it was 14.9% (inactive); in test [8] it was 14.3% (inactive). Besides, the inhibition of aggregation in test [2] was -2.1% (inactive). Moreover, the figures for the nuclei count in test [2] and in test [3] were 97.5% and 89.8%, respectively. Further, the fluorescence slope in test [4] was -0.476 (inactive); in test [6], 0.00583 (inactive). For the same molecule, in test [5], the NADPH fluorescence slope is -3.1e-05 (inactive).
On to `O=C(c1ccco1)N1CCN(c2c(-c3ccccc3)c3cc(Cl)ccc3[nH]c2=O)CC1`, for which the cell count in test [1] was found to be 603. Besides, the inhibition in test [1] is 2.1% (inactive); in test [3] it was -72.2% (inactive); in test [7] it was 24.2% (inactive); in test [8] it was 25.7% (inactive). The inhibition of aggregation in test [2] was -2.2% (inactive). The nuclei count was 119% in test [2] and 118% in test [3]. Besides, the figures for the fluorescence slope in test [4] and in test [6] were -0.456 (inactive) and 0.00537 (inactive), respectively. For the same molecule, in test [5], the NADPH fluorescence slope was 2.5e-05 (inactive).
Take `O=C1c2cccnc2C(O)N1Cc1ccc(F)cc1` (centres undefined): in test [1], the cell count turned out to be 375. Besides, the inhibition in test [1] is 1.1% (inactive); in test [3], -11.7% (inactive); in test [7], 10.8% (inactive); in test [8] it was 17.7% (inactive). In addition, the inhibition of aggregation in test [2] is 13.7% (inactive). Also, the nuclei count is 118% in test [2] and 116% in test [3]. In addition, the values for the fluorescence slope in test [4] and in test [6] were -0.354 (inactive) and 0.00468 (inactive), respectively. Moreover, in test [5], the NADPH fluorescence slope was -8.5e-05 (inactive).
As for `Cc1ccc(C(=O)CSc2nnc(CNc3ccc(C)cc3C)o2)cc1`, in test [1], the cell count came out at 553. The inhibition in test [1] was -7.3% (inactive); in test [3], -124% (inactive); in test [7], 6.54% (inactive); in test [8] it was -0.256% (inactive). Further, the inhibition of aggregation in test [2] was 19.7% (inactive). Besides, the values for the nuclei count in test [2] and in test [3] were 97.5% and 193%, respectively. For the same molecule, the results for the fluorescence slope in test [4] and in test [6] were -0.477 (inactive) and 0.00488 (inactive), respectively. Moreover, in test [5], the NADPH fluorescence slope is -8.9e-06 (inactive).
For `CCOC(=O)COc1ccc(S(=O)(=O)N2CCc3ccccc3C2)cc1`, the cell count in test [1] came to 447. The inhibition is 3.3% (inactive) in test [1], -5.1% (inactive) in test [3], 19.6% (inactive) in test [7] and 23.3% (inactive) in test [8]. Moreover, in test [2], the inhibition of aggregation is -59% (inactive). Further, the nuclei count is 58.4% in test [2] and 96% in test [3]. The fluorescence slope in test [4] was -0.555 (inactive); in test [6], 0.00522 (inactive). Further, the NADPH fluorescence slope in test [5] was -4.9e-05 (inactive).
`CC(C)c1ccc(-c2nc(N3CCCCC3)[nH]c(=O)c2C#N)cc1`: the cell count in test [1] came out at 459. For the same molecule, the inhibition is -4.5% (inactive) in test [1], -48.9% (inactive) in test [3], -5% (inactive) in test [7] and -1.05% (inactive) in test [8]. Also, in test [2], the inhibition of aggregation is -12% (inactive). Also, the nuclei count in test [2] was found to be 102%; in test [3], 107%. In addition, the values for the fluorescence slope in test [4] and in test [6] were -0.478 (inactive) and 0.00632 (inactive), respectively. Moreover, in test [5], the NADPH fluorescence slope was -3.9e-06 (inactive).
As for `FC(F)(F)COc1nc(N2CCCCC2)nc(N2CCNCC2)n1`, the cell count in test [1] amounted to 372. Besides, the inhibition in test [1] is -7.9% (inactive); in test [3], 13.6% (inactive); in test [7], 4.6% (inactive); in test [8], 21.6% (inactive). The inhibition of aggregation in test [2] is -3.5% (inactive). Besides, the figures for the nuclei count in test [2] and in test [3] were 99.5% and 109%, respectively. Also, the fluorescence slope in test [4] was -0.321 (inactive); in test [6] it was 0.00559 (inactive). Moreover, the NADPH fluorescence slope in test [5] is -5.4e-05 (inactive).
Take `COCCNC(=O)Cn1nc(C(F)(F)F)c(Br)c1C`: in test [1], the cell count was 376. The inhibition is 1.1% (inactive) in test [1], 0.5% (inactive) in test [3], 3.89% (inactive) in test [7] and 20.6% (inactive) in test [8]. In addition, the inhibition of aggregation in test [2] was 19.5% (inactive). For the same molecule, the values for the nuclei count in test [2] and in test [3] were 65.4% and 92%, respectively. In addition, the fluorescence slope in test [4] was -0.548 (inactive); in test [6], 0.00551 (inactive). The NADPH fluorescence slope in test [5] is -4.9e-05 (inactive).
With `CCc1nc2c(cnn2-c2ccc(Cl)cc2)c(=O)n1-c1ccc2c(c1)OCCO2`, in test [1], the cell count is 706. In addition, the inhibition in test [1] was -7.7% (inactive); in test [3], -49.7% (inactive); in test [7], 3.09% (inactive); in test [8], -2.86% (inactive). Besides, the inhibition of aggregation in test [2] is -5.1% (inactive). The nuclei count in test [2] turned out to be 120%; in test [3], 122%. The fluorescence slope in test [4] is -0.543 (inactive); in test [6], 0.00631 (inactive). Moreover, the NADPH fluorescence slope in test [5] was -1.7e-05 (inactive).
For `Cc1ccc(N2CC(C(=O)Nc3ccc4c(c3)OCO4)CC2=O)cc1` (centres undefined), in test [1], the cell count worked out at 556. Besides, the inhibition in test [1] is -19.5% (inactive); in test [3], -43.5% (inactive); in test [7], 14.2% (inactive); in test [8], 21.6% (inactive). In test [2], the inhibition of aggregation is 18.6% (inactive). The nuclei count was found to be 110% in test [2] and 120% in test [3]. The values for the fluorescence slope in test [4] and in test [6] were -0.567 (inactive) and 0.00603 (inactive), respectively. In test [5], the NADPH fluorescence slope was -4.3e-05 (inactive).
`CCC(C)NC(=O)CSC1=Nc2ccccc2C2=NC(CC(=O)NCc3ccccc3)C(=O)N12` (centres undefined): in test [1], the cell count stood at 651. Besides, the inhibition in test [1] is -7.5% (inactive); in test [3], -58.9% (inactive); in test [7] it was 10.6% (inactive); in test [8], 26.5% (inactive). The inhibition of aggregation in test [2] is -9% (inactive). Besides, the nuclei count in test [2] amounted to 55.7%; in test [3], 89.6%. Besides, the fluorescence slope is -0.461 (inactive) in test [4] and 0.00538 (inactive) in test [6]. In test [5], the NADPH fluorescence slope was -1.4e-05 (inactive).
Take `COc1cc(C(=O)N2c3ccccc3CC2C)cc(OC)c1OC` (centres undefined): in test [1], the cell count came out at 348. Besides, the inhibition in test [1] is 4.3% (inactive); in test [3], -13.9% (inactive); in test [7], 17.5% (inactive); in test [8], 33.5% (inactive). Also, the inhibition of aggregation in test [2] is -6.3% (inactive). For the same molecule, the nuclei count in test [2] amounted to 89%; in test [3], 113%. The fluorescence slope was -0.296 (inactive) in test [4] and 0.0071 (inactive) in test [6]. In addition, in test [5], the NADPH fluorescence slope was -2.6e-05 (inactive).
`CCOC(=O)NC(c1ccccc1)C1CCCCC1=O` (centres undefined): the cell count in test [1] worked out at 486. The inhibition in test [1] is -3.4% (inactive); in test [3], -25.5% (inactive); in test [7], 14.4% (inactive); in test [8] it was 18.4% (inactive). Also, in test [2], the inhibition of aggregation is -0.1% (inactive). Moreover, the nuclei count was determined as 103% in test [2] and 105% in test [3]. For the same molecule, the results for the fluorescence slope in test [4] and in test [6] were -0.565 (inactive) and 0.00674 (inactive), respectively. Also, the NADPH fluorescence slope in test [5] was 1e-05 (inactive).

Source of the values: PubChem BioAssay.
